Experimental data as given in ChEMBL document CHEMBL3425482, “Structure-guided design and optimization of dipeptidyl inhibitors of norovirus 3CL protease. Structure-activity relationships and biochemical, X-ray crystallographic, cell-based, and in vivo studies” (J Med Chem, 2015).

Columns and labels:
Norovirus = assay: Antiviral activity against Norovirus infected in human HG23 cells; format: functional, cell-based
[1] = Inhibition of Norovirus recombinant 3CL protease using Edans-EPDFHLQGPEDLAK-Dabcyl as substrate for 30 mins by fluorometry
[2] = target: Prothrombin (Homo sapiens) (UniProt P00734); assay: Inhibition of human thrombin after 10 mins incubation by chromogenic substrate hydrolysis assay
Homo sapiens = species on record: Homo sapiens; assay: Inhibition of chymotrypsin (unknown origin); conditions: concentration not given here
[3] = target: Coagulation factor X (Homo sapiens) (UniProt P00742); assay: Inhibition of human factor 10a using Pefachrome-tPA substrate; conditions: concentration not given here
[4] = Antiviral activity against Murine norovirus 1 infected in mouse RAW264.7 cells assessed as inhibition of viral replication; format: functional, cell-based
In short: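 RAW264.7 mouse macrophages were kept in DMEM with 2–5% FBS. Serially diluted compound (DMSO ≤0.5%) was added to confluent monolayers. Cells were infected immediately with MNV-1 at MOI 0.05–0.1 and held 48 h at 37 °C. After freeze-thaw, virus titres were read by TCID50. EC50 came from nonlinear variable-slope regression of inhibition versus log concentration.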

[5] = target: Plasminogen (Homo sapiens) (UniProt P00747); assay: Inhibition of plasmin (unknown origin); conditions: concentration not given here
[6] = target: T1, Carboxypeptidase A1 (Homo sapiens) (UniProt P15085); assay: Inhibition of carboxypeptidase A (unknown origin); conditions: concentration not given here
T1 sequence (whole entry): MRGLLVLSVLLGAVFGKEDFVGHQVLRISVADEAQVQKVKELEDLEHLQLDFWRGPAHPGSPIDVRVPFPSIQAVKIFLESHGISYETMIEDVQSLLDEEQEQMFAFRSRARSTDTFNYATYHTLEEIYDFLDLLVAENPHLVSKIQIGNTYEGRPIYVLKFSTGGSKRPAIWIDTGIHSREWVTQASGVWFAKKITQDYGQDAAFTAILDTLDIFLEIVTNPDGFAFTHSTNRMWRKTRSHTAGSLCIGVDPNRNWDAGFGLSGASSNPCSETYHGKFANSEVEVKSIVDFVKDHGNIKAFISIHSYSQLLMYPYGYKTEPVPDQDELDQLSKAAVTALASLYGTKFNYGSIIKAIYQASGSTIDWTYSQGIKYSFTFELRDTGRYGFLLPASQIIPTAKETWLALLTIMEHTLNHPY

[7] = Antiviral activity against Murine norovirus 1 infected in Balb/c mouse assessed as reduction in viral titers in large intestine at 10 mg/kg, ip twice daily started 4 hrs prior to infection measured after 72 hrs post infection; conditions: route intraperitoneal
Bos taurus = species on record: Bos taurus; assay: Inhibition of bovine trypsin; conditions: concentration not given here
[8] = Antiviral activity against Murine norovirus 1 infected in Balb/c mouse assessed as reduction in viral titers in small intestine at 10 mg/kg, ip twice daily started 4 hrs prior to infection measured after 72 hrs post infection; conditions: route intraperitoneal
[9] = target: T2, Neutrophil elastase (Homo sapiens) (UniProt P08246); assay: Inhibition of human neutrophil elastase; conditions: concentration not given here
T2 sequence (whole entry): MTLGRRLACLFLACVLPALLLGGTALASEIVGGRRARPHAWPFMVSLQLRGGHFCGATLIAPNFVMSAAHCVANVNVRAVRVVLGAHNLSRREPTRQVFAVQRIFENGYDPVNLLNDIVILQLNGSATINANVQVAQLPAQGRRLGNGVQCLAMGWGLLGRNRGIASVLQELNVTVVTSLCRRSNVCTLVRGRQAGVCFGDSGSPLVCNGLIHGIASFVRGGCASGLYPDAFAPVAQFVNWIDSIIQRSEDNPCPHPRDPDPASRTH

Chain of Coagulation factor X (Homo sapiens) (P00742 41-179 limits assumed): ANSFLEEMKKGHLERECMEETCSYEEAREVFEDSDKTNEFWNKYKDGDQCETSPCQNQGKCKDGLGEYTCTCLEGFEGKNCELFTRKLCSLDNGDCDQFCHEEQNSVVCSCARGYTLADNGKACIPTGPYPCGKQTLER
Chain of Coagulation factor X (Homo sapiens) (P00742 235-488 limits assumed): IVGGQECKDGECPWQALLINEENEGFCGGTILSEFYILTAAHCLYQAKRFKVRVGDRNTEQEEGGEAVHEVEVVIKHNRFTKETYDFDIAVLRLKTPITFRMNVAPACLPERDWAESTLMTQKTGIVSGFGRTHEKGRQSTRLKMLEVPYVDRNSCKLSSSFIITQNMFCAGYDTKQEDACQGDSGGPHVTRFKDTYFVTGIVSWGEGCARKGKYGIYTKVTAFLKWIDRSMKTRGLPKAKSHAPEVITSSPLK
Chain of Plasminogen (Homo sapiens) (P00747 97-580 limits assumed): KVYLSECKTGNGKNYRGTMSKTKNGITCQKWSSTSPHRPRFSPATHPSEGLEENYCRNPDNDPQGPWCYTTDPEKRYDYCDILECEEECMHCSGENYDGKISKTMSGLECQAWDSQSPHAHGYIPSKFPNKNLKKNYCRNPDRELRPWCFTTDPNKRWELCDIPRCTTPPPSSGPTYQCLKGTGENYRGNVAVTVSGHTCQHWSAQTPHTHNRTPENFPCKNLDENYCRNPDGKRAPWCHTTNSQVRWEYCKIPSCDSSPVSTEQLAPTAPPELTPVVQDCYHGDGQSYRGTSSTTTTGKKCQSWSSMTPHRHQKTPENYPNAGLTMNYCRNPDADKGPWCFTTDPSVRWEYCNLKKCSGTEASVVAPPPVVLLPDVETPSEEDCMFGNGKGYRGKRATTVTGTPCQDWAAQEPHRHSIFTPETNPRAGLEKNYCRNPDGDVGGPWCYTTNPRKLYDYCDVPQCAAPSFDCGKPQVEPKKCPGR
Chain of Plasminogen (Homo sapiens) (P00747 581-810 limits assumed): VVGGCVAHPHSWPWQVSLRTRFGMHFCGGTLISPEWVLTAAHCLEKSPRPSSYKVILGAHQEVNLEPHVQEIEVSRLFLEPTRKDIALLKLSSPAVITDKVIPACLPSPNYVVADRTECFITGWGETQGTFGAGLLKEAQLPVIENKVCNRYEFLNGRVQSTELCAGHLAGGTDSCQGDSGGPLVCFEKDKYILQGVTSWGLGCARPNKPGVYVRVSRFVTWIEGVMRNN

Row | EC50 (Norovirus) | IC50 [1] | SMILES | further results
1 | 200 nM | 1500 nM | O=C(N[C@@H](CC1CCCCC1)C(=O)N[C@@H](C[C@@H]1CCNC1=O)C(=O)C(=O)NC1CC1)OCc1cccc(Br)c1 | –
2 | 300 nM | 800 nM | CC(C)C[C@H](NC(=O)OCc1ccccc1)C(=O)N[C@@H](C[C@@H]1CCNC1=O)C(O)S(=O)(=O)O (stereo not given in full) | –
3 | 300 nM | 3500 nM | O=C(N[C@@H](CC1CCCCC1)C(=O)N[C@@H](C[C@@H]1CCNC1=O)C(=O)C(=O)NC1CC1)OCc1cccc(F)c1 | –
4 | 150 nM | 5100 nM | O=C[C@H](C[C@@H]1CCNC1=O)NC(=O)[C@@H](NC(=O)OCc1cccc(Cl)c1)C1CCCCC1 | –
5 | 30 nM | 150 nM | O=C(N[C@@H](CC1CCCCC1)C(=O)N[C@@H](C[C@@H]1CCNC1=O)C(O)S(=O)(=O)O)OCc1cccc(Br)c1 (stereo not given in full) | –
6 | 80 nM | 710 nM | O=C[C@H](C[C@@H]1CCNC1=O)NC(=O)[C@H](CC1CCCCC1)NC(=O)OCc1ccc(Cl)cc1 | –
7 | 40 nM | 150 nM | O=C(N[C@@H](CC1CCCCC1)C(=O)N[C@@H](C[C@@H]1CCNC1=O)C(O)S(=O)(=O)O)OCc1cccc(I)c1 (stereo not given in full) | –
8 | 85 nM | 250 nM | O=C(N[C@@H](CC1CCCCC1)C(=O)N[C@@H](C[C@@H]1CCNC1=O)C(=O)C(=O)NC1CC1)OCc1cccc(Cl)c1 | –
9 | 150 nM | 1400 nM | COc1cccc(COC(=O)N[C@@H](CC2CCCCC2)C(=O)N[C@H](C=O)C[C@@H]2CCNC2=O)c1 | –
10 | 1500 nM | 4500 nM | CC(C)(C)OC(=O)Nc1cccc(COC(=O)N[C@@H](CC2CCCCC2)C(=O)N[C@H](C=O)C[C@@H]2CCNC2=O)c1 | –
11 | 20 nM | 100 nM | O=C[C@H](C[C@@H]1CCNC1=O)NC(=O)[C@H](CC1CCCCC1)NC(=O)OCc1cccc(Cl)c1 | inhibition [2]: 0%; inhibition (Homo sapiens): 0%; inhibition [3]: 1%; EC50 [4]: 80 nM; inhibition [5]: 0%; inhibition [6]: 12%; fold change (FC) [7]: 7.98; inhibition (Bos taurus): 5%; fold change (FC) [8]: 42.12; inhibition [9]: 15%
12 | 300 nM | 5500 nM | CC(C)C[C@H](NC(=O)OCc1cccc(Cl)c1)C(=O)N[C@@H](C[C@@H]1CCNC1=O)C(=O)C(=O)NC1CC1 | –
13 | 70 nM | 700 nM | O=C(N[C@@H](CC1CCCCC1)C(=O)N[C@@H](C[C@@H]1CCNC1=O)C(O)S(=O)(=O)O)OCc1ccccc1Cl (stereo not given in full) | –
14 | 20 nM | 100 nM | O=C(N[C@@H](CC1CCCCC1)C(=O)N[C@@H](C[C@@H]1CCNC1=O)C(O)S(=O)(=O)O)OCc1cccc(Cl)c1 (stereo not given in full) | –
15 | 200 nM | > 10000 nM | CCOP(=O)(OCC)C(O)[C@H](C[C@@H]1CCNC1=O)NC(=O)[C@H](CC1CCCCC1)NC(=O)OCc1ccccc1Cl (stereo not given in full) | –
16 | 90 nM | 1200 nM | O=C[C@H](C[C@@H]1CCNC1=O)NC(=O)[C@H](CC1CCCCC1)NC(=O)OCc1cccc(F)c1 | –

Row | EC50 (Norovirus) | IC50 [1] | SMILES | further results
17 | 30 nM | 300 nM | O=C[C@H](C[C@@H]1CCNC1=O)NC(=O)[C@H](CC1CCCCC1)NC(=O)OCc1cccc(Br)c1 | inhibition [2]: 0%; inhibition (Homo sapiens): 0%; inhibition [3]: 0%; inhibition [5]: 7%; inhibition [6]: 11.6%; inhibition (Bos taurus): 0%; inhibition [9]: 26.5%
18 | 200 nM | > 10000 nM | N#Cc1cccc(COC(=O)N[C@@H](CC2CCCCC2)C(=O)N[C@H](C=O)C[C@@H]2CCNC2=O)c1 | –
19 | > 2000 nM | > 10000 nM | CS(=O)(=O)NC(=O)[C@H](C[C@@H]1CCNC1=O)NC(=O)[C@H](CC1CCCCC1)NC(=O)OCc1cccc(Cl)c1 | –
20 | 150 nM | 6500 nM | CCOP(=O)(OCC)C(O)[C@H](C[C@@H]1CCNC1=O)NC(=O)[C@H](CC1CCCCC1)NC(=O)OCc1cccc(Br)c1 (stereo not given in full) | inhibition [2]: 0%; inhibition (Homo sapiens): 0%; inhibition [3]: 6%; inhibition [5]: 13%; inhibition [6]: 0%; inhibition (Bos taurus): 1%; inhibition [9]: 63%
21 | 1100 nM | 3400 nM | CC(C)C[C@H](NC(=O)OCc1ccccc1)C(=O)N[C@@H](C[C@@H]1CCNC1=O)C(=O)C(=O)NC1CC1 | –
22 | 80 nM | 800 nM | O=C[C@H](C[C@@H]1CCNC1=O)NC(=O)[C@H](CC1CCCCC1)NC(=O)OCc1ccccc1Cl | –
23 | 100 nM | 900 nM | CC(C)C[C@H](NC(=O)OCc1cccc(Cl)c1)C(=O)N[C@H](C=O)C[C@@H]1CCNC1=O | –
24 | 60 nM | > 10000 nM | CCOP(=O)(OCC)C(O)[C@H](C[C@@H]1CCNC1=O)NC(=O)[C@H](CC1CCCCC1)NC(=O)OCc1cccc(Cl)c1 (stereo not given in full) | inhibition [2]: 0%; inhibition (Homo sapiens): 2.4%; inhibition [3]: 0%; inhibition [5]: 15%; inhibition [6]: 14.3%; inhibition (Bos taurus): 8.8%; inhibition [9]: 86.5%
25 | 200 nM | 600 nM | CC(C)C[C@H](NC(=O)OCc1ccccc1)C(=O)N[C@H](C=O)C[C@@H]1CCNC1=O | –
26 | 60 nM | 400 nM | O=C(N[C@@H](CC1CCCCC1)C(=O)N[C@@H](C[C@@H]1CCNC1=O)C(O)S(=O)(=O)O)OCc1ccccc1 (stereo not given in full) | –
27 | 150 nM | 600 nM | O=C[C@H](C[C@@H]1CCNC1=O)NC(=O)[C@H](CC1CCCCC1)NC(=O)OCc1cccc([N+](=O)[O-])c1 | –
28 | 50 nM | 350 nM | O=C[C@H](C[C@@H]1CCNC1=O)NC(=O)[C@H](CC1CCCCC1)NC(=O)OCc1cccc(I)c1 | –
29 | 100 nM | > 10000 nM | COc1ccccc1COC(=O)N[C@@H](CC1CCCCC1)C(=O)N[C@H](C=O)C[C@@H]1CCNC1=O | –
30 | 60 nM | 300 nM | O=C[C@H](C[C@@H]1CCNC1=O)NC(=O)[C@H](CC1CCCCC1)NC(=O)OCc1ccccc1 | –
31 | 80 nM | 900 nM | O=C[C@H](C[C@@H]1CCNC1=O)NC(=O)[C@H](CC1CCCCC1)NC(=O)OCc1ccccc1F | –
32 | > 2000 nM | > 10000 nM | CCOP(=O)(OCC)C(O)[C@H](C[C@@H]1CCNC1=O)NC(=O)[C@H](CC1CCCCC1)NC(=O)OCc1ccccc1F (stereo not given in full) | –
